Results: ChEMBL document CHEMBL4837218, “Synthesis and in vitro antitumour activity of 4(R)-methyl-3-O-phosphonomethyl-α-l-threose nucleosides” (Eur J Med Chem, 2021)
Activity calls are given as the source filed them. No cut-off for these calls is given here.

What was measured:
MDA-MB-231 [1] = assay: Inhibition of PI3K/AKT signalling pathway in human MDA-MB-231 cells assessed as downregulation of 85ap-PI3K expression at 3 to 9 uM measured after 48 hrs by Western blot analysis; assay type: cell-based; conditions: dose 3-9 µM
Method in brief: (§1)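 After 48 h exposure to compound at several concentrations, cells collected and proteins extracted. SDS-PAGE on 5–15% gels, transfer to nitrocellulose, blocking 2 h in 5% nonfat milk in PBS/0.1% Tween 20, primary antibodies overnight at 4 °C, biotin-conjugated secondary 1 h. Detection on X-ray film; band densitometry.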

MCF7 [2] = assay: Cell cycle arrest in human MCF7 cells assessed as accumulation at G1 phase at 2 uM measured after 48 hrs by propidium iodide staining based flow cytometry (reference value: 70.09 %); assay type: functional
MDA-MB-231 [3] = assay: Cell cycle arrest in human MDA-MB-231 cells assessed as accumulation at G1 phase at 9 uM measured after 48 hrs by propidium iodide staining based flow cytometry (reference value: 46.28%); assay type: functional
MCF7 [4] = assay: Induction of G2/M phase cell cycle arrest in human MCF7 cells assessed as decrease in cyclinB1 protein expression at 1 to 4 uM measured after 48 hrs by western blot analysis; assay type: functional, cell-based; conditions: dose 1-4 µM
Method in brief: (§2)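 Cells exposed to graded concentrations for 48 h, then proteins extracted. Run on SDS-PAGE (5–15% gels) and transferred to nitrocellulose. Blocked 2 h in 5% nonfat milk in PBS/0.1% Tween 20, primary antibody overnight at 4 °C, biotin-conjugated secondary 1 h. Visualized on X-ray film with densitometric quantitation; three independent experiments.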

MCF7 [5] = assay: Induction of mitochondrial membrane potential loss in human MCF7 cells assessed as red fluorescence intensity at 1 uM measured after 48 hrs by JC1 staining-based flow cytometry analysis (reference value: 91.9%); assay type: functional
MDA-MB-231 [6] = assay: Induction of DNA damage in human MDA-MB-231 cells assessed as increase in ATM protein expression at 3 to 9 uM measured after 48 hrs by western blot analysis; assay type: functional, cell-based; conditions: dose 3-9 µM; method in brief: as §2
MCF7 [7] = assay: Induction of apoptosis in human MCF7 cells assessed as increase in cleaved caspase 3 protein expression at 1 to 4 uM measured after 48 hrs by western blot analysis; assay type: functional, cell-based; conditions: dose 1-4 µM
Method in brief: (§3)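 MCF-7 and MDA-MB-231 breast cancer cells treated 48 h with a concentration series, then lysed for protein. SDS-PAGE on 5–15% gels, transfer to nitrocellulose. Blocked 2 h in 5% nonfat milk/PBS-0.1% Tween 20, primary antibodies overnight at 4 °C, biotin-conjugated secondary 1 h. X-ray film detection with densitometric quantification.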

MDA-MB-231 [8] = assay: Cell cycle arrest in human MDA-MB-231 cells assessed as accumulation at S phase at 6 uM measured after 48 hrs by propidium iodide staining based flow cytometry (reference value: 35.54 %); assay type: functional
MDA-MB-231 [9] = assay: Induction of G2/M phase cell cycle arrest in human MDA-MB-231 cells assessed as upregulation of p-cdc25c at ser216 residue protein expression at 9 uM measured after 48 hrs by western blot analysis; assay type: functional, cell-based
MCF7 [10] = assay: Inhibition of PI3K/AKT signalling pathway in human MCF7 cells assessed as downregulation of AKT phosphorylation at Ser473 residue at 1 to 4 uM measured after 48 hrs by Western blot analysis; assay type: cell-based; conditions: dose 1-4 µM; method in brief: as §1
MCF7 [11] = assay: Induction of apoptosis in human MCF7 cells assessed as early apoptotic cells at 2 uM measured after 48 hrs by Annexin V-FITC/propidium iodide staining based flow cytometric analysis (reference value: 3 %); assay type: functional
MDA-MB-231 [12] = assay: Induction of apoptosis in human MDA-MB-231 cells assessed as late apoptotic cells at 6 uM measured after 48 hrs by Annexin V-FITC/propidium iodide staining based flow cytometric analysis (reference value: 0.3%); assay type: functional
MCF7 [13] = assay: Induction of DNA damage in human MCF7 cells assessed as increase in Chk2 protein expression at 1 to 4 uM measured after 48 hrs by western blot analysis; assay type: functional, cell-based; conditions: dose 1-4 µM; method in brief: as §2
MDA-MB-231 [14] = assay: Antiproliferative activity against human MDA-MB-231 cells assessed as growth inhibition measured after 72 hrs by MTT assay; assay type: functional, cell-based; conditions: MDA-MB-231, 72 h
Method in brief: (§4)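 Cells seeded at 3000 exponentially growing cells/well and incubated 12 h at 37 °C. Medium then replaced with fresh medium containing graded compound concentrations for 72 h; 5-FU positive control. MTT (5 mg/mL solution) added for 4 h, formazan dissolved in DMSO, absorbance read at 570 nm (reference 630 nm). Relative percentage inhibition of viable cells calculated; IC50 reported as mean ± standard deviation.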

SW-620 = assay: Antiproliferative activity against human SW-620 cells assessed as cell growth inhibition measured after 72 hrs by MTT assay; assay type: functional, cell-based; conditions: SW-620, 72 h; method in brief: as §4
MDA-MB-231 [15] = assay: Induction of DNA damage in human MDA-MB-231 cells assessed as increase in Chk2 phosphorylation at Thr68 residue at 3 to 9 uM measured after 48 hrs by western blot analysis; assay type: functional, cell-based; conditions: dose 3-9 µM; method in brief: as §2
MCF7 [16] = assay: Induction of apoptosis in human MCF7 cells assessed as increase in cleaved PARP protein expression at 1 to 4 uM measured after 48 hrs by western blot analysis; assay type: functional, cell-based; conditions: dose 1-4 µM; method in brief: as §3
MCF7 [17] = assay: Induction of mitochondrial membrane potential loss in human MCF7 cells assessed as green fluorescence intensity at 2 uM measured after 48 hrs by JC1 staining-based flow cytometry analysis (reference value: 8.1 %); assay type: functional
MCF7 [18] = assay: Induction of apoptosis in human MCF7 cells assessed as late apoptotic cells at 2 uM measured after 48 hrs by Annexin V-FITC/propidium iodide staining based flow cytometric analysis (reference value: 0.6 %); assay type: functional
MDA-MB-231 [19] = assay: Induction of mitochondrial membrane potential loss in human MDA-MB-231 cells assessed as green fluorescence intensity at 6 uM measured after 48 hrs by JC1 staining-based flow cytometry analysis (reference value: 0.8 %); assay type: functional
MDA-MB-231 [20] = assay: Cell cycle arrest in human MDA-MB-231 cells assessed as accumulation at G1 phase at 3 uM measured after 48 hrs by propidium iodide staining based flow cytometry (reference value: 46.28%); assay type: functional
MDA-MB-231 [21] = assay: Cell cycle arrest in human MDA-MB-231 cells assessed as accumulation at S phase at 3 uM measured after 48 hrs by propidium iodide staining based flow cytometry (reference value: 35.54 %); assay type: functional
MCF7 [22] = assay: Inhibition of colony formation in human MCF7 cells incubated for 24 hrs followed by medium removal and measured after 7 days by crystal violet staining based assay; assay type: functional, cell-based; conditions: dose 1-4 µM
Method in brief: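 Cells seeded at 1 × 10³ per well in six-well plates and left overnight. Compound (DMSO solution) given in fresh medium for 24 h, then medium removed and plates grown another 7 days. Colonies washed with PBS, fixed in 4% paraformaldehyde 30 min, stained with 0.1% crystal violet 30 min, photographed and counted.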

MDA-MB-231 [23] = assay: Cell cycle arrest in human MDA-MB-231 cells assessed as accumulation of cells at G2/M phase at 9 uM in presence of cdc25c inhibitor, NSC663284 measured after 48 hrs by PI staining based flow cytometry; assay type: functional
Method in brief: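 Four arms (untreated, test compound alone, 0.3 NSC663284 alone, combination) applied to cells for 48 h. Cells were fixed in 70% ice-cold ethanol at 4 °C overnight and stained with RNase/PI for 30 min in the dark. G2/M fraction was read by flow cytometry.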

MCF7 [24] = assay: Induction of apoptosis in human MCF7 cells assessed as increase in Bad protein expression at 1 to 4 uM measured after 48 hrs by western blot analysis; assay type: functional, cell-based; conditions: dose 1-4 µM; method in brief: as §3

Compound: C[C@H]1O[C@@H](n2cnc3c(N)nc(F)nc32)[C@H](O)[C@H]1OCP(=O)([O-])[O-].[Na+].[Na+]
- inhibition (MDA-MB-231 [1]): Active
- Activity (MCF7 [2]): 41.43%
- Activity (MDA-MB-231 [3]): 33.66%
- Activity (MCF7 [4]): Active
- Activity (MCF7 [5]): 90.9%
- Activity (MDA-MB-231 [6]): Active
- Activity (MCF7 [7]): Active
- Activity (MDA-MB-231 [8]): 31.86%
- Activity (MDA-MB-231 [9]): Active
- inhibition (MCF7 [10]): Active
- Activity (MCF7 [11]): 46.3%
- Activity (MDA-MB-231 [12]): 18.8%
- Activity (MCF7 [13]): Active
- IC50 (MDA-MB-231 [14]): 0.391 µM
- IC50 (SW-620): 6.62 µM
- Activity (MDA-MB-231 [15]): Active
- Activity (MCF7 [16]): Active
- Activity (MCF7 [17]): 32.8%
- Activity (MCF7 [18]): 6.5%
- Activity (MDA-MB-231 [19]): 36.2%
- Activity (MDA-MB-231 [20]): 44.13%
- Activity (MDA-MB-231 [21]): 34.82%
- inhibition (MCF7 [22]): Dose-Dependent Effect
- Activity (MDA-MB-231 [23]): inactive
- Activity (MCF7 [24]): Active
